From PubChem
FGF22 binding: shifts melting point of recombinant human FGF22. hit rate 1.5% among 340,000. Q9HCT0. AID 651658. activity (Tm shift, normalised), % at 9.99 µM. recombinant FGF22 thermal shift, SYPRO orange fluorescence; percent of sucrose octasulfate shift, DMSO zero;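 active means mean Tm shift, scaled 0 neutral to 100 positive control, at about 1.3% or above, every replicate too, limit read from the data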
NSD2 inh: inhibitors of human histone methyltransferase NSD2 | O96028 | NSD2 peptide methylation, AlphaScreen, 120 min | inhibition, % at 12.5 µM | hit rate 0.54% among 310,000; in the data active means inhibition above about 50%
Casp6 inh: blocks human caspase-6 cleavage activity. P55212. purified caspase-6, Z-VEID-R110 cleavage fluorescence. inhibition, % at 12.5 µM. hit rate 0.53% among 350,000;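 active means mean inhibition across replicates at least about 35%, with every replicate also reaching that limit, limit read from the data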;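 further: 0% = median of neutral control wells and 100% = no fluorescence left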
UCH37 inh: blocks the human deubiquitinase UCH37. Q9Y5K5. purified proteasome/UCH37, Ub-AMC cleavage fluorescence. inhibition, % (test concentration not listed). hit rate 0.33% among 330,000. AID 588478;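 active means mean inhibition over replicate wells above about 20%, limit read from the data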;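 further: 0% = compound-free wells with enzyme and 100% = wells lacking proteasome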
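Material: human UCH37 enzyme supplied as purified proteasome complex. Measure: % inhibition of Ub-AMC cleavage fluorescence. Medium: pH 7.4 Tris-HCl (50 mM) with ovalbumin, ATP-MgCl2, DTT. Times: 30 min preincubation with enzyme, 25 min cleavage at room temperature. Detection: AMC fluorescence intensity at 355/460 nm.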
SIRT5 inh: inhibitors of human sirtuin-5 desuccinylase; Purified SirT5, succinyl-peptide AMC, trypsin-coupled fluorescence; inhibition, % at 15 µM; hit rate 1.1% among 330,000; AID 652115; in the data active means inhibition above about 15%
Numbers without * were called inactive; x = no result shown; ! = not active in a repeat. Most compounds without a hit are left out; they make up all but 2.6% or so of the library.

SMILES	FGF22 binding	NSD2 inh	Casp6 inh	UCH37 inh	SIRT5 inh
ON=Cc1ccc2cccc(O)c2n1	x	x	x	5.2	x
O=C(CSc1nc2ccccc2c(=O)n1-c1ccc(F)cc1F)NC1CC1	43.2*	-1.7	1.1	x	x
CC1=C/C(=C\c2ccc(Br)o2)C(=O)O1	0.7	97.8*	83.1*	2.1	0.1
COc1ccccc1NC(=O)CN(Cc1ccco1)C(=O)c1ccc(N2CCCC2=O)cc1	43.5*	1.0	2.3	-0.1	x
CN(C)C(=O)[C@H]1[C@H](CO)[C@H]2Cn3c(ccc(-c4ccccc4)c3=O)[C@@H]1N2CCc1ccccc1	0.0	x	2.6	x	-7.3
CCOc1cc(C(=O)OCc2cccc(OC)c2OC)ccc1OCC(=O)N1CCOCC1	-0.1	0.0	0.3	0.3	15.8*
CC1CC(=O)C(C2c3ccccc3CCN2C(=O)CCl)C(=O)C1 (stereo not drawn)	44.1*	-3.7	-0.4	3.6	1.2
COc1ccc(C=NNC(=S)Nc2ccccc2[N+](=O)[O-])cc1O	x	x	x	4.5	x
CC(=O)N(N=Cc1ccc(C)cc1)c1nc(CCl)cs1	x	x	x	1.4	x
CCOC(=O)c1c(C)[nH]c(C(=O)CN2C(=O)NC(C)(CC(C)C)C2=O)c1C (stereo not drawn)	43.7*	0.6	-0.2	-0.6	-4.6
C[C@H](CO)N1C[C@H](C)[C@H](CN(C)Cc2ccc(-c3ccccc3)cc2)Oc2c(NS(=O)(=O)c3cccs3)cccc2C1=O	-0.4	x	-0.5	x	-0.7
CC1CCCC(NC(=O)COC(=O)CCC(=O)c2ccc(F)cc2)C1C (stereo not drawn)	44.3*	-1.3	-2.1	2.2	x
CC(=C\c1ccccc1)/C=C1/SC(=S)N(CCCC(=O)O)C1=O	0.2	x	-5.8	13.6	4.3
O=C(N[C@H]1CC[C@H](CCn2cc(C3(O)CCCC3)nn2)O[C@@H]1CO)C1CCCC1	-0.3	x	-1.8	x	2.9
Cc1sc(N)nc1-c1ccc2c(c1)OCCO2	-0.3	4.4	-1.6	1.4	-0.3
Cc1ccccc1-c1ccccc1[C@@H]1[C@H](C#N)N(C(=O)c2ccccc2)[C@H]1CO	0.9	x	3.7	x	-0.5
C[C@@H]1CN([C@H](C)CO)C(=O)c2c(c3ccccc3n2C)-c2ccccc2CO[C@H]1CN(C)Cc1cccc(O)c1	0.0	x	-2.4	x	5.5
C[C@@H]1CN([C@H](C)CO)C(=O)c2cc(C#CC3CCCCC3)cnc2O[C@H]1CN(C)S(=O)(=O)c1ccccc1	-0.4	x	-1.6	x	7.1
C[C@H](O)C#Cc1ccc([C@@H]2[C@@H](CO)N3CCCCN(C(=O)c4ccc5c(c4)OCO5)C[C@@H]23)cc1	-0.4	x	1.4	x	1.2
O=C(C1CCCC1)N1CCCCN2[C@H](CO)[C@H](c3ccc(-c4ccncc4)cc3)[C@H]2C1	-0.1	x	-1.5	x	2.0
Cc1nc(C)c(CC(=O)N2CCc3c([nH]c4ccccc34)C2c2ccccn2)s1 (stereo not drawn)	0.1	-2.6	9.6	0.6	17.5*
COc1ccc(C=Nn2c(SC)nnc(C(C)(C)C)c2=O)cc1	x	x	x	1.2	x
O=C(/C=C/c1ccccc1)C1C(=O)c2ccccc2C1=O	x	-0.4	x	7.9	x
CC(C)NC(=S)N/N=C1\CCCc2ccccc21	43.1*	5.1	-0.6	x	-4.0
CCN(CC)Cc1c(C(=O)N/N=C/c2ccc(C)o2)nnn1-c1nonc1N	42.6	2.9	-4.9	x	84.6*
SMILES	FGF22 binding	NSD2 inh	Casp6 inh	UCH37 inh	SIRT5 inh
NC(=O)C1CCN(C2=C(NS(=O)(=O)c3ccc(Br)cc3)C(=O)c3ccccc3C2=O)CC1	-0.2	52.2*	8.2	21.2*	-2.3
Cc1ccc(-c2ccc3c(c2)O[C@H](CN(C)C(=O)C2CCC2)[C@H](C)CN([C@@H](C)CO)S3(=O)=O)cc1	-0.3	x	3.0	x	10.0
O=C(Nc1ccc(NC(=O)c2cccs2)cc1)c1ccc2c(c1)OCCO2	0.0	-2.6	-1.4	-9.6	-7.8
CC(C)CC#Cc1ccc([C@@H]2[C@@H](CO)N3C(=O)CN(C(=O)CN4CCOCC4)C[C@@H]23)cc1	x	x	2.0	x	17.4*
COc1cccc(CNC(=O)C[C@H]2C=C[C@H](NC(=O)C3CC3)[C@H](CO)O2)c1	0.0	x	-4.3	x	-0.7
COc1ccccc1N1CCN(C(=O)CCN2C(=O)c3cccc4cccc(c34)C2=O)CC1	44.8*	-0.8	3.7	-0.4	4.4
N#Cc1c(/N=C/c2ccc(-c3ccccc3C(=O)O)o2)sc2c1CCCC2	0.0	44.8	56.7*	x	7.8
O=C(NNC(=S)Nc1ccc(F)c(Cl)c1)c1ccccc1Br	2.1*	-16.2	4.9	0.9	2.6
CCN1CCN(CC(=O)c2cc(Cl)ccc2Cl)CC1	43.2*	16.2	-16.4	4.9	-4.6
COCCCNc1nc(-c2ccncc2)nc2ccccc12	x	-2.2	x	-0.7	x
O=C(Cc1ccncc1)N[C@@H]1CC[C@H](CCn2cc(-c3ccccc3F)nn2)O[C@@H]1CO	0.0	x	1.6	x	-4.1
COCc1c(C(=O)NN=Cc2ccco2)nnn1-c1nonc1N	x	x	x	4.9	x
CCCNc1c(NS(=O)(=O)c2ccc(Cl)s2)c(=O)oc2ccccc12	-0.2	-1.2	0.3	2.5	3.0
CCCCC(=O)Nc1nnc(SCC(=O)Nc2ccc(OC)cc2)s1	0.2	-0.8	-0.5	2.8	-2.3
COc1ccc(C(=O)C2CCCN(C(=O)Cc3c(C)noc3C)C2)cc1OC (stereo not drawn)	43.4*	0.6	3.7	2.7	0.2
COc1ccc(S(=O)(=O)Nc2cccc3c2O[C@@H](CN(C)S(=O)(=O)c2c(C)noc2C)[C@H](C)CN([C@H](C)CO)C3=O)cc1	-0.5	x	0.8	x	102.0*
N#Cc1c(Nc2ccc(F)cc2)sc(C(=O)c2ccc(F)cc2)c1N	0.3	1.2	0.4	-15.4	0.2
CNC(=O)C[C@H]1CC[C@@H]2[C@H](COC[C@H](O)CN2C(=O)c2ccccn2)O1	0.0	x	-0.6	x	-1.0
COc1ccc(C2CC(c3ccccc3)=NN2C(=O)COC(=O)CNC(=O)c2ccccc2)cc1 (stereo not drawn)	-0.3	-1.7	-1.6	-0.1	-2.6
CC(C)COC(=NS(=O)(=O)c1ccccc1)c1ccccc1	x	x	x	2.2	x
CCC/C(=C1/c2ccccc2C(=O)N1c1ccccc1)c1c(C)noc1C	42.9*	x	-2.2	x	x
CCn1c(CNC(=O)c2ccco2)nnc1SCC(=O)c1ccc(OC)cc1	43.3*	-1.3	-1.6	2.8	2.3
COc1ccc(-n2c(CN3CCN(Cc4ccccc4)CC3)nc3ccc([N+](=O)[O-])cc3c2=O)c(OC)c1	-0.2	7.8	-1.5	3.1	34.8*
N#C/C(=C/c1ccc(O)c(O)c1)c1nc2ccccc2[nH]1	0.6	66.7*	34.1	x	1.7
Cc1ccc(NC(=S)NCc2ccco2)c(C)c1	0.0	-2.8	-3.6	2.9	80.2*
O=C(C[C@H]1CC[C@@H]2[C@H](COC[C@H](O)CN2Cc2cccc(F)c2)O1)NCc1cccc(F)c1	0.4	x	-2.9	x	20.3*!
O=C(C[C@H]1CC[C@@H]2NC[C@H](O)COC[C@H]2O1)Nc1ccccc1	0.0	x	-0.1	x	0.4
COC(=O)c1c(C)[nH]c(O)c1C=Nc1ccc(Oc2ccccc2)cc1	43.6*	3.1	-1.7	2.5	-1.3
Cc1[nH][nH]c(=O)c1C=NCc1cccnc1	43.6*	-4.0	-2.0	5.3	4.0
CCOc1cccc2sc(N(CCCN(C)C)C(=O)c3ccc(S(=O)(=O)N(C)c4ccccc4)cc3)nc12	43.5*	4.4	8.9	1.8	1.8
